According to ChEMBL document CHEMBL4715738, “In Vitro Antibacterial Activity of Curcumin-Polymyxin B Combinations against Multidrug-Resistant Bacteria Associated with Traumatic Wound Infections” (J Nat Prod, 2016):

Key:
Enterococcus faecium [1] = test: Antibacterial activity against vancomycin-resistant Enterococcus faecium OEF65 assessed as reduction in bacterial growth incubated for 24 hrs in presence of curcumin; format: functional
Staphylococcus aureus [2] = test: Antibacterial activity against vancomycin-intermediate resistant Staphylococcus aureus Mu50 assessed as reduction in bacterial growth incubated for 24 hrs in presence of curcumin; format: functional
Staphylococcus aureus [3] = test: Antibacterial activity against Staphylococcus aureus ATCC 25923 assessed as reduction in bacterial growth incubated for 24 hrs in presence of curcumin; format: functional
Streptococcus pyogenes = test: Antibacterial activity against Streptococcus pyogenes SPY2 assessed as reduction in bacterial growth incubated for 24 hrs in presence of curcumin; format: functional
Escherichia coli [4] = test: Antibacterial activity against Escherichia coli EC2 harboring CTX-M-15 assessed as reduction in bacterial growth incubated for 24 hrs in presence of curcumin; format: functional
Acinetobacter baumannii [5] = test: Antibacterial activity against Acinetobacter baumannii AB12 harboring OXA-23 assessed as reduction in bacterial growth incubated for 24 hrs in presence of curcumin; format: functional
Acinetobacter baumannii [6] = test: Antibacterial activity against Acinetobacter baumannii AB16 harboring OXA-23 clone 2 assessed as reduction in bacterial growth incubated for 24 hrs in presence of curcumin; format: functional
Pseudomonas aeruginosa [7] = test: Antibacterial activity against Pseudomonas aeruginosa PAO1 assessed as reduction in bacterial growth incubated for 24 hrs in presence of curcumin; format: functional
Pseudomonas aeruginosa [8] = test: Antibacterial activity against Pseudomonas aeruginosa PA14 assessed as reduction in bacterial growth incubated for 24 hrs in presence of curcumin; format: functional
Pseudomonas aeruginosa [9] = test: Antibacterial activity against Pseudomonas aeruginosa ATCC 27853 assessed as reduction in bacterial growth incubated for 24 hrs in presence of curcumin; format: functional
[10] = test system: Stenotrophomonas maltophilia; test: Antibacterial activity against Stenotrophomonas maltophilia NCTC 10258 assessed as reduction in bacterial growth incubated for 24 hrs in presence of curcumin; format: functional
Enterococcus faecium [11] = test: Synergistic antibacterial activity against vancomycin-resistant Enterococcus faecium OEF65 assessed as fractional inhibitory concentration index measured after 24 hrs in presence of curcumin by checkerboard assay; format: functional
Method in brief: (§1)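 FICI was derived from checkerboard MICs. Synergy was defined as FICI ≤ 0.5 and additive as FICI > 0.5−4.0. Where an MIC was not reached, the dilution above the maximum dose was used in the FICI calculation. Experiments were run in triplicate and reported as means.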

Staphylococcus aureus [12] = test: Synergistic antibacterial activity against vancomycin-intermediate resistant Staphylococcus aureus Mu50 assessed as fractional inhibitory concentration index measured after 24 hrs in presence of curcumin by checkerboard assay; format: functional; method in brief: as §1
Staphylococcus aureus [13] = test: Synergistic antibacterial activity against Staphylococcus aureus ATCC 25923 assessed as fractional inhibitory concentration index measured after 24 hrs in presence of curcumin by checkerboard assay; format: functional; method in brief: as §1
Staphylococcus aureus [14] = test: Synergistic antibacterial activity against methicillin-resistant Staphylococcus aureus NCTC 12493 assessed as fractional inhibitory concentration index measured after 24 hrs in presence of curcumin by checkerboard assay; format: functional; method in brief: as §1
Acinetobacter baumannii [15] = test: Synergistic antibacterial activity against Acinetobacter baumannii AB16 harboring OXA-23 clone 2 assessed as fractional inhibitory concentration index measured after 24 hrs in presence of curcumin by checkerboard assay; format: functional; method in brief: as §1
Pseudomonas aeruginosa [16] = test: Synergistic antibacterial activity against Pseudomonas aeruginosa ATCC 27853 assessed as fractional inhibitory concentration index measured after 24 hrs in presence of curcumin by checkerboard assay; format: functional
Method in brief: (§2)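 FICI calculated from combination MICs; ≤0.5 taken as synergy and >0.5–4.0 as additive. Where an MIC was not reached, the dilution above the highest concentration tested was used in the calculation. Run in triplicate and reported as means.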

[17] = test system: Stenotrophomonas maltophilia; test: Synergistic antibacterial activity against Stenotrophomonas maltophilia SMS01 assessed as fractional inhibitory concentration index measured after 24 hrs in presence of curcumin by checkerboard assay; format: functional; method in brief: as §2
[18] = test system: Stenotrophomonas maltophilia; test: Synergistic antibacterial activity against Stenotrophomonas maltophilia SMB07 assessed as fractional inhibitory concentration index measured after 24 hrs in presence of curcumin by checkerboard assay; format: functional; method in brief: as §2
HaCaT [19] = test: Cytotoxicity against human HaCaT cells at 6.1 uM measured after 4 hrs by CyTox 96 nonradioactive assay relative to control; format: cell-based
Enterococcus faecalis [20] = test: Antibacterial activity against […] Enterococcus faecalis ATCC 29212 assessed as reduction in bacterial growth incubated for 24 hrs in presence of polymyxin B; format: functional
Staphylococcus aureus [21] = test: Antibacterial activity against methicillin-resistant Staphylococcus aureus NCTC 12493 assessed as reduction in bacterial growth incubated for 24 hrs in presence of polymyxin B; format: functional
Escherichia coli [22] = test: Antibacterial activity against Escherichia coli EC2 harboring CTX-M-15 assessed as reduction in bacterial growth incubated for 24 hrs in presence of polymyxin B; format: functional
Escherichia coli [23] = test: Antibacterial activity against Escherichia coli EC204 harboring NDM-1 assessed as reduction in bacterial growth incubated for 24 hrs in presence of polymyxin B; format: functional
Acinetobacter baumannii [24] = test: Antibacterial activity against Acinetobacter baumannii AB12 harboring OXA-23 assessed as reduction in bacterial growth incubated for 24 hrs in presence of polymyxin B; format: functional
Acinetobacter baumannii [25] = test: Antibacterial activity against Acinetobacter baumannii AB16 harboring OXA-23 clone 2 assessed as reduction in bacterial growth incubated for 24 hrs in presence of polymyxin B; format: functional
Pseudomonas aeruginosa [26] = test: Antibacterial activity against Pseudomonas aeruginosa PAO1 assessed as reduction in bacterial growth incubated for 24 hrs in presence of polymyxin B; format: functional
[27] = test system: Stenotrophomonas maltophilia; test: Antibacterial activity against Stenotrophomonas maltophilia NCTC 10258 assessed as reduction in bacterial growth incubated for 24 hrs in presence of polymyxin B; format: functional
Staphylococcus aureus [28] = test: Bactericidal activity against methicillin-resistant Staphylococcus aureus NCTC 12493 assessed as log reduction in colony forming units at 0.5 fold MIC measured after 24 hrs in presence of polymyxin B at MIC by time kill assay; format: functional
Method in brief: (§3)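 Time-kill in 10 mL Mueller-Hinton 2 broth, 37 °C with continuous agitation, 24 h. Inoculum was a 1/1000 dilution of a 16 h overnight culture, about 10^6 CFU/mL. Single agents at 1× MIC; combination at 1× MIC polymyxin B plus 0.5× MIC curcumin. Samples at 0, 2, 4, 6 and 24 h were serially diluted and plated on IsoSensitest agar for CFU/mL.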

Pseudomonas aeruginosa [29] = test: Bactericidal activity against Pseudomonas aeruginosa ATCC 27853 assessed as bacterial cell death at 0.5 fold MIC measured after 4 to 6 hrs in presence of polymyxin B at MIC by time kill assay relative to control; format: functional; conditions: time 4-6 hrs; method in brief: as §3
Staphylococcus aureus [30] = test: Bactericidal activity against methicillin-resistant Staphylococcus aureus NCTC 12493 assessed as bacterial cell death at 0.5 fold MIC measured after 4 to 6 hrs hrs in presence of polymyxin B at MIC by time kill assay relative to control; format: functional; conditions: time 4-6 hrs; method in brief: as §3
HaCaT [31] = test: Cytotoxicity against human HaCaT cells at 174 uM measured after 4 hrs by CyTox 96 nonradioactive assay relative to control; format: cell-based
HaCaT [32] = test: Cytotoxicity against human HaCaT cells at 43.4 uM measured after 4 hrs in presence of 1.5 uM polymyxin B by CyTox 96 nonradioactive assay relative to control; format: cell-based
Enterococcus faecalis [33] = test: Potentiation of polymyxin B-induced antibacterial activity against Enterococcus faecalis ATCC 29212 assessed as fold reduction in polymyxin B MIC measured after 24 hrs in presence of polymyxin B by checkerboard assay

Molecule `CC[C@H](C)CCCCC(=O)N[C@@H](CCN)C(=O)N[C@H](C(=O)N[C@@H](CCN)C(=O)N[C@H]1CCNC(=O)[C@H]([C@@H](C)O)NC(=O)[C@H](CCN)NC(=O)[C@H](CCN)NC(=O)[C@H](CC(C)C)NC(=O)[C@@H](Cc2ccccc2)NC(=O)[C@H](CCN)NC1=O)[C@@H](C)O.O=S(=O)(O)O` has an MIC (Enterococcus faecium [1]) of 1.5 µM, an MIC (Staphylococcus aureus [2]) of 1.5 µM and an MIC (Staphylococcus aureus [3]) of 6.1 µM. The MIC (Streptococcus pyogenes) was 0.79 µM, the MIC (Escherichia coli [4]) was 0.024 µM and the MIC (Acinetobacter baumannii [5]) was 0.024 µM. The MIC (Acinetobacter baumannii [6]) was 0.012 µM, the MIC (Pseudomonas aeruginosa [7]) was 0.012 µM and the MIC (Pseudomonas aeruginosa [8]) was 0.012 µM. For the same molecule, the MIC (Pseudomonas aeruginosa [9]) was 0.006 µM, the MIC [10] was 0.008 µM and the “fractional inhibitory concentration index (FICI)” value (Enterococcus faecium [11]) was 0.281. The “fractional inhibitory concentration index (FICI)” value (Staphylococcus aureus [12]) was 0.047, the “fractional inhibitory concentration index (FICI)” value (Staphylococcus aureus [13]) was 0.156 and the “fractional inhibitory concentration index (FICI)” value (Staphylococcus aureus [14]) was 0.031. The “fractional inhibitory concentration index (FICI)” value (Acinetobacter baumannii [15]) was 0.068, the “fractional inhibitory concentration index (FICI)” value (Pseudomonas aeruginosa [16]) was 0.079 and the “fractional inhibitory concentration index (FICI)” value [17] was 0.012. For the same molecule, the “fractional inhibitory concentration index (FICI)” value [18] was 0.023 and the Activity (HaCaT [19]) was 2%.
In the case of `COc1cc(/C=C/C(=O)CC(=O)/C=C/c2ccc(O)c(OC)c2)ccc1O` [CURCUMIN], the MIC (Enterococcus faecalis [20]) is reported as 87 µM, the MIC (Staphylococcus aureus [21]) is reported as 43 µM and the MIC (Escherichia coli [22]) is reported as 43 µM. The MIC (Escherichia coli [23]) was 174 µM, the MIC (Acinetobacter baumannii [24]) was 87 µM and the MIC (Acinetobacter baumannii [25]) was 22 µM. For the same molecule, the MIC (Pseudomonas aeruginosa [26]) was 43 µM, the MIC [27] was 22 µM and the Activity (Staphylococcus aureus [28]) was over 3 log10CFU/ml. It also gave an Activity (Pseudomonas aeruginosa [29]) of 100%, an Activity (Staphylococcus aureus [30]) of 100% and an Activity (HaCaT [31]) of 34%. For the same molecule, the Activity (HaCaT [32]) was 22% and the “fold change (FC)” value (Enterococcus faecalis [33]) was 3.
